We go through eight compounds from ChEMBL document CHEMBL1144865, “N-aminoimidazole derivatives inhibiting retroviral replication via a yet unidentified mode of action” (J Med Chem, 2003).

In the first experiment the test system is C3H/3T3. The experiment can be described thus: Tested for minimum inhibitory concentration against MSV-Induced transformation of C3H/3T3 embryo murine fibroblast in vitro. The following applies: Mus musculus. Format: functional. Summed up: (§1)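 C3H/3T3 cells seeded at 20 000 cells/mL and incubated 24 h, then infected with 80 focus-forming units of MSV for 120 min. Medium was then replaced with fresh medium containing test compound. Transformation was scored microscopically after 6 days.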
For the compound `Cc1ccc(NN2C(S)=NC(C)C2c2ccccc2)cc1C` (stereo not given), the MIC (commonly the lowest concentration found to suppress growth) is above 64.6 µM.

In turn, `Cc1nc(S)n(Nc2cccc(Cl)c2)c1-c1ccccc1` gave an MIC above 63.3 µM.

Turning to `Cc1cccc(NN2C(S)=NC(C)C2c2ccccc2)c1` (stereo not given), the MIC is above 67.7 µM.

Turning to `Cc1nc(S)n(Nc2cccc(Cl)c2)c1-c1cccc(Cl)c1`, the MIC was above 11.4 µM.

On to `CCC1N=C(S)N(Nc2cccc(Cl)c2)C1c1ccccc1` (stereo not given), for which the MIC was above 12.1 µM.

Another experiment deals with Human immunodeficiency virus 1. Kind of experiment: Concentration required to inhibit the viral (HIV-1 NL4.3 strain) cytopathic effect by 50% in MT-4 cells. In kind it is functional, organism-based. The conditions noted are these: Human immunodeficiency virus 1, MT4. The essentials:
(§2)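 Virus-infected MT-4 cells cultured with serial compound dilutions; viability measured 5 days after infection by MTT tetrazolium colorimetric read-out. The value is the concentration protecting 50% of cells from viral cytopathic effect. Averages ± SD from at least two independent experiments. HIV-2 and SIV stocks came from infected MT-4 culture supernatants.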
A general note: Protection from cytopathic effect is a common read-out in antiviral testing.
For `Cc1ccc(NN2C(S)=NC(C)C2c2ccccc2)cc1C` (stereo not given), half-maximal inhibition (IC50) required 3.54 µM.

As to `CC(=O)c1ccc(C)cc1NC(C(N)=O)c1c(Cl)cccc1Cl` (stereo not given) [LOVIRIDE], the half-inhibitory concentration (IC50) (as a rule, the concentration at which inhibition is half-maximal) worked out at 0.006 µM.

`Cc1nc(S)n(Nc2cccc(Cl)c2)c1-c1ccccc1` yielded an IC50 of 8.99 µM.

`Cc1cccc(NN2C(S)=NC(C)C2c2ccccc2)c1` (stereo not given) yielded an IC50 of 2.17 µM. Compared with the last compound, the IC50 is about 4.1-fold lower.

Compound `SC1=NC(c2ccccc2)C(c2ccccc2)N1Nc1cccc(Cl)c1` (stereo not given) had an IC50 above 36.3 µM.

Regarding `CC1N=C(S)N(Nc2cccc(F)c2)C1c1ccccc1` (stereo not given), the 50% inhibitory concentration (IC50) was found to be 18.4 µM. This counts as double-digit micromolar.

`Cc1nc(S)n(Nc2cccc(Cl)c2)c1-c1cccc(Cl)c1` showed an IC50 of 2.48 µM.

In turn, `CCC1N=C(S)N(Nc2cccc(Cl)c2)C1c1ccccc1` (stereo not given) displayed a half-maximal inhibitory concentration (IC50) above 39 µM.

For a further experiment, the system named is Human immunodeficiency virus 1. Kind of experiment: Concentration required to inhibit the viral (HIV-1 NNRTI resistant strain) cytopathic effect by 50% in MT-4 cells. In kind it is functional, organism-based. The following applies: Human immunodeficiency virus 1, MT4. Summed up:
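MT-4 cells infected with HIV-1(III_B)-derived strain S0561945 (K103N + Y181C RT mutations, NNRTI-resistant). Cultured with varying compound concentrations; viability read on day 5 post-infection by MTT tetrazolium colorimetry. Value is the concentration giving 50% protection against virus-induced cytopathic effect. Cytotoxicity measured in parallel on mock-infected cells at day 5. Averages ± SD from at least two independent experiments.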
`Cc1ccc(NN2C(S)=NC(C)C2c2ccccc2)cc1C` (stereo not given) yielded an IC50 above 55.6 µM.

Compound `CC(=O)c1ccc(C)cc1NC(C(N)=O)c1c(Cl)cccc1Cl` (stereo not given) [LOVIRIDE] displayed a half-inhibitory concentration (IC50) above 10 µM.

The compound `Cc1nc(S)n(Nc2cccc(Cl)c2)c1-c1ccccc1` returned an IC50 of 9.72 µM.

In the case of `Cc1cccc(NN2C(S)=NC(C)C2c2ccccc2)c1` (stereo not given), half-maximal inhibition (IC50) required 26.1 µM.

With `SC1=NC(c2ccccc2)C(c2ccccc2)N1Nc1cccc(Cl)c1` (stereo not given), the IC50 was above 36.3 µM.

Take `CC1N=C(S)N(Nc2cccc(F)c2)C1c1ccccc1` (stereo not given): the IC50 is at least 43.4 µM.

Consider `Cc1nc(S)n(Nc2cccc(Cl)c2)c1-c1cccc(Cl)c1`, for which the IC50 came to 1.86 µM. In other words, the single-digit micromolar range.

`CCC1N=C(S)N(Nc2cccc(Cl)c2)C1c1ccccc1` (stereo not given) returned an IC50 above 39 µM.

In a further experiment the test system is Human immunodeficiency virus 2. The experiment can be described thus: Concentration required to inhibit the viral (HIV-2 ROD) cytopathic effect by 50% in MT-4 cells. In kind it is functional, organism-based, MT4. The conditions noted are these: Human immunodeficiency virus 2, MT4. Summed up:
as §2
With `Cc1ccc(NN2C(S)=NC(C)C2c2ccccc2)cc1C` (stereo not given), the IC50 is above 55.6 µM.

In the case of `CC(=O)c1ccc(C)cc1NC(C(N)=O)c1c(Cl)cccc1Cl` (stereo not given) [LOVIRIDE], the IC50 is above 10 µM.

`Cc1nc(S)n(Nc2cccc(Cl)c2)c1-c1ccccc1` gave an IC50 of 8.11 µM. In other words, the single-digit micromolar range.

On to `Cc1cccc(NN2C(S)=NC(C)C2c2ccccc2)c1` (stereo not given), for which the half-maximal inhibitory concentration (IC50) was above 35.7 µM.

`SC1=NC(c2ccccc2)C(c2ccccc2)N1Nc1cccc(Cl)c1` (stereo not given) gave an IC50 above 36.3 µM.

On to `CC1N=C(S)N(Nc2cccc(F)c2)C1c1ccccc1` (stereo not given), for which the IC50 was above 108 µM.

In turn, `Cc1nc(S)n(Nc2cccc(Cl)c2)c1-c1cccc(Cl)c1` had an IC50 of 3.91 µM.

On to `CCC1N=C(S)N(Nc2cccc(Cl)c2)C1c1ccccc1` (stereo not given), for which the IC50 was above 39 µM.

The test system of the next experiment is Simian immunodeficiency virus. The experiment can be described thus: Concentration required to inhibit the viral (SIV mac251) cytopathic effect by 50% in MT-4 cells. Format: functional, organism-based, MT4. The conditions noted are these: Simian immunodeficiency virus, mac251, MT4. Summed up:
as §2
With `Cc1ccc(NN2C(S)=NC(C)C2c2ccccc2)cc1C` (stereo not given), the IC50 came to 10.3 µM.

`CC(=O)c1ccc(C)cc1NC(C(N)=O)c1c(Cl)cccc1Cl` (stereo not given) [LOVIRIDE] returned an IC50 above 10 µM.

In the case of `Cc1nc(S)n(Nc2cccc(Cl)c2)c1-c1ccccc1`, the IC50 was 8.2 µM.

`Cc1cccc(NN2C(S)=NC(C)C2c2ccccc2)c1` (stereo not given) gave an IC50 of 6.5 µM.

Take `SC1=NC(c2ccccc2)C(c2ccccc2)N1Nc1cccc(Cl)c1` (stereo not given): the IC50 was above 36.3 µM.

In turn, `CC1N=C(S)N(Nc2cccc(F)c2)C1c1ccccc1` (stereo not given) showed an IC50 of 33.8 µM.

Consider `Cc1nc(S)n(Nc2cccc(Cl)c2)c1-c1cccc(Cl)c1`, for which 1.22 µM corresponded to half-maximal inhibition (IC50).

`CCC1N=C(S)N(Nc2cccc(Cl)c2)C1c1ccccc1` (stereo not given) gave a 50% inhibitory concentration (IC50) of 3.88 µM.

In another experiment the target is Human immunodeficiency virus type 1 reverse transcriptase (Human immunodeficiency virus 1) (UniProt Q72547). The experiment can be described thus: Tested for the concentration required to inhibit recombinant HIV-1 reverse transcriptase using polyrC.oligodG as the template primer.
Settings: not given
The essentials:
(§3)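 Recombinant HIV-1 RT assay. Template primer and labelled substrate were poly(rA).oligo(dT) with [³H]dTTP, or poly(rC).oligo(dG) with [³H]dGTP. Each radiolabelled dNTP was at 2.5 μM final in the reaction mixture.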
In the case of `Cc1cccc(NN2C(S)=NC(C)C2c2ccccc2)c1` (stereo not given), the Concentration came to 105 µM.

Another experiment has as its system MT4. The experiment can be described thus: (§4) Concentration that reduced the MT-4 cell viability by 50%. The following applies: Homo sapiens. Format: functional, cell-based. The essentials:
(§5)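 Mock-infected MT-4 cells, run in parallel with the antiviral assay, were exposed to compound. Viability on day 5 was read by MTT colorimetry. The value is the concentration lowering viability by 50%. Averages ± SD from at least two independent experiments.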
For `CC(=O)c1ccc(C)cc1NC(C(N)=O)c1c(Cl)cccc1Cl` (stereo not given) [LOVIRIDE], the CC50 (commonly the concentration at which the toxic effect on the cells reaches its halfway point) was above 10 µM.

For a further experiment, the system named is Human immunodeficiency virus 1. The experiment can be described thus: Concentration required to inhibit the viral (HIV-1 IIIB strain) cytopathic effect by 50% in MT-4 cells. Format: functional, organism-based. The conditions noted are these: Human immunodeficiency virus 1, MT4. Summed up: as §2
Compound `Cc1ccc(NN2C(S)=NC(C)C2c2ccccc2)cc1C` (stereo not given) had an IC50 of 9.3 µM.

`CC(=O)c1ccc(C)cc1NC(C(N)=O)c1c(Cl)cccc1Cl` (stereo not given) [LOVIRIDE] yielded an IC50 of 0.014 µM. Against the preceding compound, the IC50 is about 660-fold lower.

Turning to `Cc1nc(S)n(Nc2cccc(Cl)c2)c1-c1ccccc1`, 6.39 µM corresponded to half-maximal inhibition (IC50).

In turn, `Cc1cccc(NN2C(S)=NC(C)C2c2ccccc2)c1` (stereo not given) showed an IC50 of 1.56 µM.

Turning to `SC1=NC(c2ccccc2)C(c2ccccc2)N1Nc1cccc(Cl)c1` (stereo not given), the IC50 is above 36.3 µM.

`CC1N=C(S)N(Nc2cccc(F)c2)C1c1ccccc1` (stereo not given) came in with an IC50 above 108 µM.

`Cc1nc(S)n(Nc2cccc(Cl)c2)c1-c1cccc(Cl)c1` gave a half-inhibitory concentration (IC50) of 5 µM.

`CCC1N=C(S)N(Nc2cccc(Cl)c2)C1c1ccccc1` (stereo not given) came in with an IC50 of 9.06 µM.

For the next experiment, the system named is C3H/3T3. The experiment can be described thus: Tested for inhibitory concentration against MSV-Induced transformation of C3H/3T3 embryo murine fibroblast in vitro. Format: functional, cell-based. The following applies: Mus musculus. Summed up: as §1
As for `Cc1ccc(NN2C(S)=NC(C)C2c2ccccc2)cc1C` (stereo not given), the IC50 was above 64.6 µM.

With `Cc1nc(S)n(Nc2cccc(Cl)c2)c1-c1ccccc1`, inhibition was half-maximal at 38 µM (IC50).

Compound `Cc1cccc(NN2C(S)=NC(C)C2c2ccccc2)c1` (stereo not given) came in with an IC50 above 67.7 µM.

Compound `Cc1nc(S)n(Nc2cccc(Cl)c2)c1-c1cccc(Cl)c1` gave an IC50 above 11.4 µM.

In turn, `CCC1N=C(S)N(Nc2cccc(Cl)c2)C1c1ccccc1` (stereo not given) showed an IC50 above 12.1 µM.

For the next experiment, the target named is Human immunodeficiency virus type 1 reverse transcriptase (Human immunodeficiency virus 1) (UniProt Q72547). Kind of experiment: Tested for the concentration required to inhibit recombinant HIV-1 reverse transcriptase using polyrA.oligodT as the template primer.
Settings: not given
Summed up: as §3
Consider `Cc1cccc(NN2C(S)=NC(C)C2c2ccccc2)c1` (stereo not given), for which the Concentration worked out at 125 µM.

For the next experiment, the system named is MT4. The description is as §4. In kind it is functional, Homo sapiens. The conditions noted are these: Homo sapiens, MT4. Summed up: as §5
`Cc1ccc(NN2C(S)=NC(C)C2c2ccccc2)cc1C` (stereo not given) showed a CC50 of 55.6 µM.

Compound `Cc1nc(S)n(Nc2cccc(Cl)c2)c1-c1ccccc1` came in with a CC50 of 66.7 µM.

For the compound `Cc1cccc(NN2C(S)=NC(C)C2c2ccccc2)c1` (stereo not given), the midpoint of cytotoxicity, the CC50, lay at 88.2 µM.

The compound `SC1=NC(c2ccccc2)C(c2ccccc2)N1Nc1cccc(Cl)c1` (stereo not given) had a CC50 of 36.3 µM.

`CC1N=C(S)N(Nc2cccc(F)c2)C1c1ccccc1` (stereo not given) registered a CC50 of 108 µM.

Regarding `Cc1nc(S)n(Nc2cccc(Cl)c2)c1-c1cccc(Cl)c1`, the CC50 was found to be 30.9 µM.

For `CCC1N=C(S)N(Nc2cccc(Cl)c2)C1c1ccccc1` (stereo not given), half-maximal cytotoxicity (CC50) was put at 39 µM.
